Experimental data taken from ChEMBL document CHEMBL1137261, “Structural insights into the ATP binding pocket of the anaplastic lymphoma kinase by site-directed mutagenesis, inhibitor binding analysis, and homology modeling” (J Med Chem, 2006).
Active and inactive are the calls of the source. The calls are words filed in the database; no cut-off is given here.

Columns and labels:
[1] = system: BaF3; test: Antiproliferative activity against murine BaF3 cells expressing wild type NPM/ALK by [3H]thymidine uptake assay; assay type: functional, cell-based; conditions: Mus musculus
How it was run: (§1)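 IL-3-independent BaF3 clones stably transfected (electroporation, G418 selection) with human NPM/ALK, WT or L256T; RPMI 1640 + 10% FBS, 37 °C, 5% CO2. Seeded 10^4/well, exposed to inhibitor (0-4 µM range in figure) or vehicle for 8-48 h; 3[H]-thymidine uptake.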

[2] = system: BaF3; test: Antiproliferative activity against murine BaF3 cells expressing NPM/ALK L256T mutant by [3H]thymidine uptake assay; assay type: functional, cell-based; conditions: Mus musculus; how it was run: as §1
[3] = system: BaF3; test: Induction of cell death of murine BaF3 cells expressing NPM/ALK L256T mutant by trypan blue exclusion assay; assay type: functional, cell-based; conditions: Mus musculus
[4] = target: T1, NPM/ALK (Nucleophosmin/ALK tyrosine kinase receptor) (Homo sapiens, UniProt Q9UM73); test: Inhibition of wild type NPM/ALK autophosphorylation activity in BaF3 cells by antiphosphotyrosine immunoblotting assay; assay type: cell-based
T1 sequence (Q9UM73 whole entry): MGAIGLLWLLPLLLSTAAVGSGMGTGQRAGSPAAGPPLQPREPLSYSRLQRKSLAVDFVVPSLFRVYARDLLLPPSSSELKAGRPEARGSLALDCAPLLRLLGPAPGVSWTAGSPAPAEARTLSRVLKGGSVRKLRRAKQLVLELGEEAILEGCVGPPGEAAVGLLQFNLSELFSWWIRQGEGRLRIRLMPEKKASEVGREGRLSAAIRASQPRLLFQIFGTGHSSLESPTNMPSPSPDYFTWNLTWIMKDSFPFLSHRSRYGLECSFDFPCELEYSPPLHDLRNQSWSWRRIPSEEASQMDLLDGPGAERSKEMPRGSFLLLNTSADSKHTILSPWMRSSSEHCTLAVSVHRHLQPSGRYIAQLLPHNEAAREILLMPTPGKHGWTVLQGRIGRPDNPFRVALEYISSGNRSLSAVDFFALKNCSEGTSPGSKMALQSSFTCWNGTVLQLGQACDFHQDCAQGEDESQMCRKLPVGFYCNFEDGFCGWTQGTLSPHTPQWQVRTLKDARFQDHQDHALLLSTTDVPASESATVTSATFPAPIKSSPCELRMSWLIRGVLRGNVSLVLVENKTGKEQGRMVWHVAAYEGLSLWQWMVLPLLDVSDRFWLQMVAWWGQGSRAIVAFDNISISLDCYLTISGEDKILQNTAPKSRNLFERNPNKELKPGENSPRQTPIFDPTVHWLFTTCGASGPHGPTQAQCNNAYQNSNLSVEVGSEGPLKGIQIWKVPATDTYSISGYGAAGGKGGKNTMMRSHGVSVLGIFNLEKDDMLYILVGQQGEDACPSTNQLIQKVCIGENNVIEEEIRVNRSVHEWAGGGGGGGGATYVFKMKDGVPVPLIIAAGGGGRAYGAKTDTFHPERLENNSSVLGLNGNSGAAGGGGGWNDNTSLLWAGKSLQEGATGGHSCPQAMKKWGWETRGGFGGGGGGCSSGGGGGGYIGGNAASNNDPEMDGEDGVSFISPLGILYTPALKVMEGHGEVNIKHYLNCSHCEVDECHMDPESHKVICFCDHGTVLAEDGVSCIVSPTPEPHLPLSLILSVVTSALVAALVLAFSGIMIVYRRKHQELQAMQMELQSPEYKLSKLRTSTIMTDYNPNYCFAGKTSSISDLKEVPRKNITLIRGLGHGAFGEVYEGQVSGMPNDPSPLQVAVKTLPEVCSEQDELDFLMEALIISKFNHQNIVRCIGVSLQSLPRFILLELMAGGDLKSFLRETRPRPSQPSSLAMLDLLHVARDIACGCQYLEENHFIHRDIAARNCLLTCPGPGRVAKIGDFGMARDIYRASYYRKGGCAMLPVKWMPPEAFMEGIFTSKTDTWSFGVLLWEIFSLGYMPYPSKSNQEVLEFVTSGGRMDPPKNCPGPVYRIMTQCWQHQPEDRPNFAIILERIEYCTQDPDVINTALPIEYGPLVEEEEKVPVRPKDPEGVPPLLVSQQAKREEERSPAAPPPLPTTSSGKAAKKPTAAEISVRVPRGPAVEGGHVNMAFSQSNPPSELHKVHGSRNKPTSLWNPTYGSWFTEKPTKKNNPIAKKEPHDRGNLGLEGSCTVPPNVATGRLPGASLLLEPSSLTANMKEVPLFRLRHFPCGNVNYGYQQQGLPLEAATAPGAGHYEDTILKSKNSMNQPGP
T1 sequence (P06748 whole entry, further chain): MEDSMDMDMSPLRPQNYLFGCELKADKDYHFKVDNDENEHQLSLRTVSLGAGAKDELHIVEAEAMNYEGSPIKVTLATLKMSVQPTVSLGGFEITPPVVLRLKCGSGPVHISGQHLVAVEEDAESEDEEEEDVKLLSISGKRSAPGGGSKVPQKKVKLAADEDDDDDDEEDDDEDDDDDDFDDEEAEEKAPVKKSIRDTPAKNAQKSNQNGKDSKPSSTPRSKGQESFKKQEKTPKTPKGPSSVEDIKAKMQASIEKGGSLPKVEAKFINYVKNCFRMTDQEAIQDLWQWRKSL

[5] = target: T2, NPM/ALK (Nucleophosmin/ALK tyrosine kinase receptor) (Homo sapiens, UniProt P06748+Q9UM73, L256T); test: Inhibition of NPM/ALK L256T mutant autophosphorylation activity in BaF3 cells by antiphosphotyrosine immunoblotting assay; assay type: cell-based
T2 sequence (P06748 whole entry, stated change not applied): as the sequence (P06748 whole entry, further chain) above
T2 sequence (Q9UM73 19-1620 L256T limits assumed, stated change not applied): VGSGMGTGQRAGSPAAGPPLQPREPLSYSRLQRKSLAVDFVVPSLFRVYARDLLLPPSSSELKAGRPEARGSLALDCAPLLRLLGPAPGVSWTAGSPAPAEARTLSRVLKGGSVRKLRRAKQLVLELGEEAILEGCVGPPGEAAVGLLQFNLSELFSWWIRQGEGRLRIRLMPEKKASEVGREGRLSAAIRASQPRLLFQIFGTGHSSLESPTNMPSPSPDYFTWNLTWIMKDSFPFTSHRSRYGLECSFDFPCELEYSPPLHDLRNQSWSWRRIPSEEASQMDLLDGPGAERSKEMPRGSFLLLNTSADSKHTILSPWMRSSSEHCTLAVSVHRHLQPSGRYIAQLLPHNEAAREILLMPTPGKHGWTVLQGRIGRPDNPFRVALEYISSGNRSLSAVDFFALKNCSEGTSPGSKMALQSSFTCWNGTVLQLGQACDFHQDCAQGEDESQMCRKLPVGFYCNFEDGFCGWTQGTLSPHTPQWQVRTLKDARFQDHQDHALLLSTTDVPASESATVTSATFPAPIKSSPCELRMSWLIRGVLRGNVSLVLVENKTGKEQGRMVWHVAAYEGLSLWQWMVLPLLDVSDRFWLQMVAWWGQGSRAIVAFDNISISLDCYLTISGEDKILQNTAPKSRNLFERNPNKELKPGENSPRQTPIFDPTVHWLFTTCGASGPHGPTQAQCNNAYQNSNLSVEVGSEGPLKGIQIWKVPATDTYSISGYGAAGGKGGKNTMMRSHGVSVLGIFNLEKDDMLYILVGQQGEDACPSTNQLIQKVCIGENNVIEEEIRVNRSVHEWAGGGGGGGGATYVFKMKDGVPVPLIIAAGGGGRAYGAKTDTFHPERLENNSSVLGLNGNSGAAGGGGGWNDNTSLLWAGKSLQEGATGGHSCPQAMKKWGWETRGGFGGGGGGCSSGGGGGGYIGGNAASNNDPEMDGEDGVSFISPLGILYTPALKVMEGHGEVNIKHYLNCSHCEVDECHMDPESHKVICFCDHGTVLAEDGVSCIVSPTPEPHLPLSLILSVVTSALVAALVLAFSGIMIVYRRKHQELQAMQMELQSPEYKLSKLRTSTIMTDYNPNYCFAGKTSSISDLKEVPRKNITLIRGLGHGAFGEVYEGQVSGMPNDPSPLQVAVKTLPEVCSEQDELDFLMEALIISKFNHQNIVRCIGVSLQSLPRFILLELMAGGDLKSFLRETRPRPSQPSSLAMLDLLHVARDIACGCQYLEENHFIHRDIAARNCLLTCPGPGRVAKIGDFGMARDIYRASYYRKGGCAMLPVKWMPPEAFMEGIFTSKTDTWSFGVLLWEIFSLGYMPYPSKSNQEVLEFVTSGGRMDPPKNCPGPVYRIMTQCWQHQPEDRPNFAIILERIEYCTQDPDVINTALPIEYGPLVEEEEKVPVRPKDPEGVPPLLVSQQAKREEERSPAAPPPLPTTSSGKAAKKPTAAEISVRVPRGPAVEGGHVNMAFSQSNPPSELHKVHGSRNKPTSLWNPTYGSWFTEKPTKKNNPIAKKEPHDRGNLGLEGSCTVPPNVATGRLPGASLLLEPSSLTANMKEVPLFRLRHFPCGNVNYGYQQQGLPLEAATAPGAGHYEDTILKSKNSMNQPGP

[6] = target: T2, NPM/ALK (Nucleophosmin/ALK tyrosine kinase receptor); test: Inhibition of NPM/ALK L256T mutant kinase activity in BaF3 cells by radioenzymatic assay; assay type: cell-based
[7] = target: T1, NPM/ALK (Nucleophosmin/ALK tyrosine kinase receptor); test: Inhibition of wild type NPM/ALK kinase activity in BaF3 cells by radioenzymatic assay; assay type: cell-based

| IC50 [1] [nM] | IC50 [2] [nM] | IC50 [4] [nM] | IC50 [5] [nM] | IC50 [6] [nM] | IC50 [7] [nM] | SMILES | Activity [3] |
| --- | --- | --- | --- | --- | --- | --- | --- |
| 7100 | 9100 |  |  |  |  | Cc1ccc(NC(=O)c2ccc(CN3CCN(C)CC3)cc2)cc1Nc1nccc(-c2cccnc2)n1 [IMATINIB] |  |
| 2000 | 1800 |  |  |  |  | CSc1cccc(Nc2ncc3cc(-c4c(Cl)cccc4Cl)c(=O)n(C)c3n2)c1 | Active |
| 1000 | 200 | > 20000 | 200 | 150 | > 10000 | COc1cc(Nc2c(C#N)cnc3cc(OCCCN4CCN(C)CC4)c(OC)cc23)c(Cl)cc1Cl [BOSUTINIB] | Active |
